From ChEMBL document CHEMBL3596197, “Synthesis, topoisomerase I and II inhibitory activity, cytotoxicity, and structure-activity relationship study of 2-phenyl- or hydroxylated 2-phenyl-4-aryl-5H-indeno[1,2-b]pyridines” (Bioorg Med Chem, 2015)
Where a name gives a salt, the structure may show the parent alone.

Experiments:
[1] = target: T1, DNA topoisomerase 1 (Homo sapiens) (UniProt P11387); assay: Inhibition of human recombinant DNA topoisomerse 1 using pBR322 as substrate assessed as inhibition of conversion of supercoiled pBR322 to relaxed form at 100 uM after 30 mins by ethidium bromide staining-based electrophoresis analysis
T1 sequence (whole entry): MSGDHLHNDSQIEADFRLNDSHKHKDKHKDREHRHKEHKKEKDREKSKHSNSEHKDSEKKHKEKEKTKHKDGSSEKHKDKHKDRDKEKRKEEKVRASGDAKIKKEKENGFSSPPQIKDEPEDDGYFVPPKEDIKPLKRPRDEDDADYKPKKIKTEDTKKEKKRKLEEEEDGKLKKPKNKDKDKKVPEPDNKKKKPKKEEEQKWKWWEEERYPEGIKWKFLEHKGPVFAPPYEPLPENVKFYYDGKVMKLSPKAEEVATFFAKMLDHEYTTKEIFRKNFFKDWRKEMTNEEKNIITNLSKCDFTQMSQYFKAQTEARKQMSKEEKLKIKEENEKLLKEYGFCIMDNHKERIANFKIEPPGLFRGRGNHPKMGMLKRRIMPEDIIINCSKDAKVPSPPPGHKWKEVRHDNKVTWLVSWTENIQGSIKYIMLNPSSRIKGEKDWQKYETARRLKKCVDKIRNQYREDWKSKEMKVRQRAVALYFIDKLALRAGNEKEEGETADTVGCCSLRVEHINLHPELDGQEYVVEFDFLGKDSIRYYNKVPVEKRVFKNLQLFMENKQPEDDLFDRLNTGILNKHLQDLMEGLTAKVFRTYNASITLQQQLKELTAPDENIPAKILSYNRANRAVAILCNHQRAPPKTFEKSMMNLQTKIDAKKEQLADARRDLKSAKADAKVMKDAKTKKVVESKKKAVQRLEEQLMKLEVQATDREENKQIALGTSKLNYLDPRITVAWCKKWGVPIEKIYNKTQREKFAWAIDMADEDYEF
Summary of the method: (§1)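 Relaxation of supercoiled pBR322 (100 ng) by 1 unit recombinant human topo I. Run at 37 °C for 30 min in 10 mM Tris-HCl pH 7.9, 150 mM NaCl, 0.1% BSA, 1 mM spermidine, 5% glycerol. Compounds from 20 mM DMSO stocks. Stopped with sarcosyl, then 1% agarose gel at 15 V for 7 h in TAE. Ethidium bromide stain, UV imaging, bands quantitated.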

[2] = target: T1, DNA topoisomerase 1 (Homo sapiens); assay: Inhibition of human recombinant DNA topoisomerse 1 using pBR322 as substrate assessed as inhibition of conversion of supercoiled pBR322 to relaxed form at 20 uM after 30 mins by ethidium bromide staining-based electrophoresis analysis; summary of the method: as §1
[3] = target: DNA topoisomerase 2-alpha (Homo sapiens) (UniProt P11388); assay: Inhibition of human recombinant DNA topoisomerse 2 alpha using pBR322 as substrate assessed as inhibition of conversion of supercoiled pBR322 to relaxed form at 100 uM after 30 mins by ethidium bromide staining-based electrophoresis analysis
Summary of the method: (§2)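 Supercoiled pBR322 (200 ng) with 1 unit human topo IIα, 30 min at 30 °C. Buffer: 10 mM Tris-HCl pH 7.9, 50 mM NaCl, 5 mM MgCl2, 1 mM EDTA, 1 mM ATP, 15 μg/mL BSA. Stopped with EDTA. 1% agarose gel at 25 V for 4 h in TAE, ethidium bromide stain, supercoiled DNA quantitated under UV.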

HCT-15 = assay: Cytotoxicity against human HCT15 cells incubated from day 2 to day 4 by CCK8 assay; type: functional, cell-based
Summary of the method: (§3)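 Cells seeded at 2~4 × 10^4 per well and grown overnight in medium with 10% FBS at 37 °C, 5% CO2. Day 2: FBS starvation 4 h, then medium with graded compound concentrations. Day 4: CCK-8 added for 4 h more, absorbance read at 450 nm. IC50 from four-parameter logistic fit. Mean ± S.D. of three experiments run in triplicate.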

T47D = assay: Cytotoxicity against human T47D cells incubated from day 2 to day 4 by CCK8 assay; type: functional, cell-based; summary of the method: as §3
DU-145 = assay: Cytotoxicity against human DU145 cells incubated from day 2 to day 4 by CCK8 assay; type: functional, cell-based; summary of the method: as §3
HeLa = assay: Cytotoxicity against human HeLa cells incubated from day 2 to day 4 by CCK8 assay; type: functional, cell-based; summary of the method: as §3
[4] = target: DNA topoisomerase 2-alpha (Homo sapiens) (UniProt P11388); assay: Inhibition of human recombinant DNA topoisomerse 2 alpha using pBR322 as substrate assessed as inhibition of conversion of supercoiled pBR322 to relaxed form at 20 uM after 30 mins by ethidium bromide staining-based electrophoresis analysis; summary of the method: as §2

DNA topoisomerase 2-alpha (Homo sapiens), sequence (P11388 whole entry): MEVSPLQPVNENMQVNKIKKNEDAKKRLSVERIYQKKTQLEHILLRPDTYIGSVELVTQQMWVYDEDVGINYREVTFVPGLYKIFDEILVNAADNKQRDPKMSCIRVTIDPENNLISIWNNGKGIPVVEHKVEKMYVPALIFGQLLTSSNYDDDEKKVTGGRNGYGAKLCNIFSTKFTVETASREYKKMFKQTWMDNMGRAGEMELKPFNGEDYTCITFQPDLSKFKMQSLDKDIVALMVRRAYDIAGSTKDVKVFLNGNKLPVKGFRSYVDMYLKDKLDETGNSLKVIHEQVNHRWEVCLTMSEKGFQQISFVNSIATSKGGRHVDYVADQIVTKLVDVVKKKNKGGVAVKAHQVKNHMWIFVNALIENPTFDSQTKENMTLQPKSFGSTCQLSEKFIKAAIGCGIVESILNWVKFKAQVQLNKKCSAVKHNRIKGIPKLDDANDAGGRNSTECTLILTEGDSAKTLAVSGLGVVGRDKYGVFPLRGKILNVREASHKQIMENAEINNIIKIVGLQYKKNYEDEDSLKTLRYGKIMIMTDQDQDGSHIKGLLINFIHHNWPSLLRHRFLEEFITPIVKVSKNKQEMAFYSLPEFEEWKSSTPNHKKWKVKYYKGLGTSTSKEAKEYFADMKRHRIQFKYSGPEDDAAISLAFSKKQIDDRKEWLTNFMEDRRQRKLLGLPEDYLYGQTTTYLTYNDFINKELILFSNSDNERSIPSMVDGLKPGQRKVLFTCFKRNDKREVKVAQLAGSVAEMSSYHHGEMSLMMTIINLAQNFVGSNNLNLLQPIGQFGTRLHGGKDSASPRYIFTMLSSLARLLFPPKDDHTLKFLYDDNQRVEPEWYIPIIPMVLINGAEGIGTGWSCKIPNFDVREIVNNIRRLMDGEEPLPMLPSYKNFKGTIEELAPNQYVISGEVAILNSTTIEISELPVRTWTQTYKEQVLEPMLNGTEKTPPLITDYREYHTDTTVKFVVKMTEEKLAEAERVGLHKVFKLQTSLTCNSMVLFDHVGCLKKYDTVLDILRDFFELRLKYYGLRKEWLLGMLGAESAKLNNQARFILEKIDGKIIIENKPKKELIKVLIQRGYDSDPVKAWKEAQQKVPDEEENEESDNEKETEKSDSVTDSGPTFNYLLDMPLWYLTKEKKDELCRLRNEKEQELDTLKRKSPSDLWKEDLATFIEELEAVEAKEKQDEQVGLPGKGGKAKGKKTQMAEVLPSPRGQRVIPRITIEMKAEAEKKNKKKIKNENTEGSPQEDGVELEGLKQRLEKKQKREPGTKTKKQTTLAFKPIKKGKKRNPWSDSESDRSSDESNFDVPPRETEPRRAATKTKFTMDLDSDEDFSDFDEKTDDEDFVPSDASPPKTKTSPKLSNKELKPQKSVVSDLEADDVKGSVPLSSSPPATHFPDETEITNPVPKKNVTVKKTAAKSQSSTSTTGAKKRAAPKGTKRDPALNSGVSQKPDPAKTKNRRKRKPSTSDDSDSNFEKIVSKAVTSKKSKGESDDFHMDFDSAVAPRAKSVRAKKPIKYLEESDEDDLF

Structure (SMILES) | inhibition [1] [%] | inhibition [2] [%] | inhibition [3] [%] | IC50 (HCT-15) [µM] | IC50 (T47D) [µM] | IC50 (DU-145) [µM] | IC50 (HeLa) [µM] | inhibition [4] [%]
Oc1ccccc1-c1cc(-c2ccncc2)c2c(n1)-c1ccccc1C2 | 68.7 | 2.3 | 5.1 | > 50 | > 50 | 39.6 | > 50 | –
Oc1ccc(-c2cc(-c3ccco3)c3c(n2)-c2ccccc2C3)cc1 | 54.8 | 2.7 | 59.9 | > 50 | > 50 | > 50 | > 50 | 44.2
c1ccc(-c2cc(-c3ccoc3)c3c(n2)-c2ccccc2C3)cc1 | 0 | – | 19.6 | 1.52 | 35.3 | 46.5 | 23.8 | 15.1
Oc1ccc(-c2cc(-c3ccccn3)c3c(n2)-c2ccccc2C3)cc1 | 61.2 | 4.7 | 18.2 | > 50 | > 50 | > 50 | > 50 | –
c1ccc(-c2cc(-c3cccnc3)c3c(n2)-c2ccccc2C3)cc1 | 4.1 | – | – | > 50 | > 50 | > 50 | > 50 | –
Oc1ccc(-c2cc(-c3ccncc3)c3c(n2)-c2ccccc2C3)cc1 | 72.4 | 0.7 | 27.1 | > 50 | > 50 | > 50 | > 50 | –
Oc1ccccc1-c1cc(-c2cccs2)c2c(n1)-c1ccccc1C2 | 51.1 | 0 | 31.5 | > 50 | > 50 | > 50 | > 50 | 21.9
Oc1cccc(-c2cc(-c3ccncc3)c3c(n2)-c2ccccc2C3)c1 | 49.8 | 1.5 | 8.4 | > 50 | > 50 | > 50 | > 50 | –
COc1cc([C@@H]2c3cc4c(cc3[C@@H](O[C@@H]3O[C@@H]5CO[C@@H](C)O[C@H]5[C@H](O)[C@H]3O)[C@H]3COC(=O)[C@H]23)OCO4)cc(OC)c1O [ETOPOSIDE] | – | – | – | – | 0.7 | – | – | –
Oc1ccccc1-c1cc(-c2cccnc2)c2c(n1)-c1ccccc1C2 | 70.9 | 3.8 | 3.5 | > 50 | > 50 | > 50 | > 50 | –
c1ccc(-c2cc(-c3ccsc3)c3c(n2)-c2ccccc2C3)cc1 | 3.4 | – | 16.7 | 31.4 | > 50 | 1.62 | 29.8 | –
Oc1cccc(-c2cc(-c3cccnc3)c3c(n2)-c2ccccc2C3)c1 | 68.5 | 1.7 | 50.6 | > 50 | > 50 | > 50 | 4.67 | 30.6
Oc1ccccc1-c1cc(-c2ccco2)c2c(n1)-c1ccccc1C2 | 58.3 | 2.4 | 11.7 | > 50 | > 50 | > 50 | > 50 | –
c1ccc(-c2cc(-c3ccccn3)c3c(n2)-c2ccccc2C3)cc1 | 3.6 | – | 16.4 | > 50 | 44.5 | 13.2 | 18.7 | –
CC[C@@]1(O)C(=O)OCc2c1cc1n(c2=O)Cc2cc3ccccc3nc2-1 [CAMPTOTHECIN] | – | – | – | 0.52 | 0.31 | – | 0.41 | –
Oc1ccc(-c2cc(-c3cccs3)c3c(n2)-c2ccccc2C3)cc1 | 69.1 | 0 | 40.1 | > 50 | > 50 | > 50 | > 50 | 21.4
Oc1ccccc1-c1cc(-c2ccccn2)c2c(n1)-c1ccccc1C2 | 52.8 | 4.9 | 9.1 | > 50 | > 50 | > 50 | > 50 | –
Oc1cccc(-c2cc(-c3ccco3)c3c(n2)-c2ccccc2C3)c1 | 59.7 | 5.5 | 78.2 | 1.59 | 6.74 | 4.38 | 3.66 | 44.5
Oc1cccc(-c2cc(-c3ccsc3)c3c(n2)-c2ccccc2C3)c1 | 76.9 | 0 | 77.2 | 6.73 | 0.94 | 2.3 | 1.74 | 37
c1ccc(-c2cc(-c3ccncc3)c3c(n2)-c2ccccc2C3)cc1 | 3.3 | – | – | > 50 | > 50 | > 50 | > 50 | –
Oc1cccc(-c2cc(-c3ccoc3)c3c(n2)-c2ccccc2C3)c1 | 69.2 | 0 | 56.2 | > 50 | > 50 | 28.9 | 0.94 | 19.3
Oc1ccc(-c2cc(-c3ccsc3)c3c(n2)-c2ccccc2C3)cc1 | 90.1 | 0 | 36.9 | > 50 | > 50 | > 50 | > 50 | 0
Oc1ccccc1-c1cc(-c2ccsc2)c2c(n1)-c1ccccc1C2 | 87.8 | 0 | 46.8 | > 50 | > 50 | 36.5 | > 50 | 23.2
Oc1ccccc1-c1cc(-c2ccoc2)c2c(n1)-c1ccccc1C2 | 50.6 | 0.5 | 51.7 | > 50 | > 50 | > 50 | > 50 | 39.2
Oc1ccc(-c2cc(-c3ccoc3)c3c(n2)-c2ccccc2C3)cc1 | 63.5 | 0 | 40.4 | > 50 | > 50 | > 50 | > 50 | 36.9
c1ccc(-c2cc(-c3ccco3)c3c(n2)-c2ccccc2C3)cc1 | 73 | 8.7 | 44.5 | 11.2 | 10.6 | 5 | 1.42 | 25.9
c1ccc(-c2cc(-c3cccs3)c3c(n2)-c2ccccc2C3)cc1 | 3.7 | – | 16.8 | > 50 | 26.7 | 9.34 | 30.8 | –
Oc1cccc(-c2cc(-c3ccccn3)c3c(n2)-c2ccccc2C3)c1 | 5.9 | – | 48.5 | > 50 | > 50 | > 50 | 3.09 | 19.7
Oc1ccc(-c2cc(-c3cccnc3)c3c(n2)-c2ccccc2C3)cc1 | 59.7 | 2.4 | 28.3 | > 50 | > 50 | > 50 | > 50 | –
COc1cccc2c1C(=O)c1c(O)c3c(c(O)c1C2=O)C[C@@](O)(C(=O)CO)C[C@@H]3O[C@H]1C[C@H](N)[C@H](O)[C@H](C)O1 [DOXORUBICIN HYDROCHLORIDE] | – | – | – | – | – | 1.02 | – | –
